Measurements published in ChEMBL document CHEMBL2417474, “Synthesis, antiproliferative and anti-inflammatory activities of some novel 6-aryl-2-(p-(methanesulfonyl)phenyl)-4,5-dihydropyridazi-3(2H)-ones” (Eur J Med Chem, 2013).

Experiments:
Format in all cases: functional
OVCAR-5 = assay: Growth inhibition of human OVCAR5 cells after 48 hrs by sulforhodamine B assay; settings: OVCAR-5, 48 h
Outline: (§1)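 NCI 60-cell-line panel. Cells were grown in medium with 5% fetal calf serum and 2 mM L-glutamine, then preincubated 24 h in plates. Compounds were added from DMSO at five 10-fold concentrations from 100 to 0.01 µM and left on cells continuously for 48 h. Cell growth was read by sulforhodamine B protein stain. GI50 is the concentration that halves net protein increase relative to control cells.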

NCI-H522 = assay: Growth inhibition of human NCI-H522 cells after 48 hrs by sulforhodamine B assay; settings: NCI-H522, 48 h; outline: as §1
SR [1] = assay: Growth inhibition of human SR cells after 48 hrs by sulforhodamine B assay; outline: as §1
ACHN = assay: Growth inhibition of human ACHN cells assessed as cell growth at 10 uM after 48 hrs by sulforhodamine B assay; settings: read-out: Activity
COLO 205 = assay: Growth inhibition of human COLO205 cells assessed as cell growth at 10 uM after 48 hrs by sulforhodamine B assay; settings: COLO 205, 48 h, read-out: Activity
UACC-62 = assay: Growth inhibition of human UACC62 cells assessed as cell growth at 10 uM after 48 hrs by sulforhodamine B assay; settings: UACC-62, 48 h, read-out: Activity
Outline: (§2)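 Single-dose NCI screen. Tumor lines were cultured in medium with 5% fetal calf serum and 2 mM L-glutamine, preincubated 24 h, then given compound in DMSO. After 48 h continuous exposure, cell growth was estimated by sulforhodamine B protein assay.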

NCI-H460 = assay: Growth inhibition of human NCI-H460 cells after 48 hrs by sulforhodamine B assay; settings: NCI-H460, 48 h; outline: as §1
SR [2] = assay: Growth inhibition of human SR cells assessed as cell growth at 10 uM after 48 hrs by sulforhodamine B assay; settings: read-out: Activity; outline: as §2
SF-539 = assay: Growth inhibition of human SF539 cells assessed as cell growth at 10 uM after 48 hrs by sulforhodamine B assay; settings: SF-539, 48 h, read-out: Activity
UACC-257 = assay: Growth inhibition of human UACC257 cells after 48 hrs by sulforhodamine B assay; settings: UACC-257, 48 h
Outline: (§3)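 NCI 60-line panel. Cells were grown in medium with 5% fetal calf serum and 2 mM L-glutamine and preincubated 24 h in plates. Compound in DMSO was added at 10^-4 to 10^-8 M (five 10-fold levels), with continuous exposure for 48 h. Growth was read by SRB protein staining. GI50 is the concentration giving 50% reduction in net protein increase versus control cells.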

BT-549 [3] = assay: Growth inhibition of human BT549 cells assessed as cell growth at 10 uM after 48 hrs by sulforhodamine B assay; settings: BT-549, 48 h, read-out: Activity
MDA-MB-435 = assay: Growth inhibition of human MDA-MB-435 cells after 48 hrs by sulforhodamine B assay; settings: MDA-MB-435, 48 h; outline: as §1
MDA-MB-231 = assay: Growth inhibition of human MDA-MB-231 cells after 48 hrs by sulforhodamine B assay; settings: MDA-MB-231, 48 h
Outline: (§4)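 NCI 60-cell-line panel grown in RPMI-type medium with 5% fetal calf serum and 2 mM L-glutamine. Cells preincubated 24 h, then exposed continuously for 48 h to compound in DMSO at 10^-4 to 10^-8 M (five 10-fold levels). Growth read by SRB protein stain. GI50 is the concentration giving a 50% reduction in net protein increase relative to control cells.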

SK-MEL-2 = assay: Growth inhibition of human SK-MEL-2 cells assessed as cell growth at 10 uM after 48 hrs by sulforhodamine B assay; settings: SK-MEL-2, 48 h, read-out: Activity
IGROV-1 = assay: Growth inhibition of human IGROV1 cells assessed as cell growth at 10 uM after 48 hrs by sulforhodamine B assay; settings: IGROV-1, 48 h, read-out: Activity
OVCAR-4 = assay: Growth inhibition of human OVCAR4 cells assessed as cell growth at 10 uM after 48 hrs by sulforhodamine B assay; settings: OVCAR-4, 48 h, read-out: Activity
SK-MEL-28 = assay: Growth inhibition of human SK-MEL-28 cells after 48 hrs by sulforhodamine B assay; settings: SK-MEL-28, 48 h; outline: as §1
[4] = Growth inhibition of human EKVX cells after 48 hrs by sulforhodamine B assay; outline: as §4
SW-620 = assay: Growth inhibition of human SW620 cells after 48 hrs by sulforhodamine B assay; settings: SW-620, 48 h; outline: as §3
T47D = assay: Growth inhibition of human T47D cells assessed as cell growth at 10 uM after 48 hrs by sulforhodamine B assay; settings: read-out: Activity; outline: as §2
SF-268 = assay: Growth inhibition of human SF268 cells after 48 hrs by sulforhodamine B assay; settings: SF-268, 48 h; outline: as §1
A549 = assay: Growth inhibition of human A549/ATCC cells after 48 hrs by sulforhodamine B assay; settings: A549, 48 h; outline: as §4
[5] = Growth inhibition of human NCI-ADR-RES cells assessed as cell growth at 10 uM after 48 hrs by sulforhodamine B assay; settings: read-out: Activity
RXF 393 = assay: Growth inhibition of human RXF393 cells assessed as cell growth at 10 uM after 48 hrs by sulforhodamine B assay; settings: RXF 393, 48 h, read-out: Activity
[6] = Growth inhibition of human Hs 578T cells assessed as cell growth at 10 uM after 48 hrs by sulforhodamine B assay; settings: read-out: Activity
HCT-116 = assay: Growth inhibition of human HCT116 cells assessed as cell growth at 10 uM after 48 hrs by sulforhodamine B assay; settings: HCT-116, 48 h, read-out: Activity
Rattus norvegicus = assay: Antiinflammatory activity in Wistar rat assessed as inhibition of carrageenan-induced paw edema at 0.05 mmol/kg, po administered 30 mins prior challenge measured after 3 hrs
Outline: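 Wistar rats of either sex, 150–175 g, fasted 16 h, 6 per group. Dosed orally at 0.05 mmol/kg, suspended in 1% CMC in water (10 ml/kg). 30 min later, 0.1 ml of 1% carrageenan in saline injected subplantar into the left hind paw. Paw volume read by plethysmometer at 0, 3 and 5 h. % inhibition = (1 − Vt/Vc) × 100 against the vehicle group.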

BT-549 [7] = assay: Growth inhibition of human BT549 cells after 48 hrs by sulforhodamine B assay; settings: BT-549, 48 h; outline: as §4
[8] = read-out: LC50 (the source's name)

For `CCc1ccc(C2=NN(c3ccc(S(C)(=O)=O)cc3)C(=O)CC2)cc1`, the GI50 (OVCAR-5) was 8.51 µM, the TGI (OVCAR-5) was over 100 µM and the CC50 (OVCAR-5; [8]) was over 100 µM. For the same compound, the GI50 (NCI-H522) was 0.33 µM, the LC50 (concentration killing 50% of starting cells) (NCI-H522) was over 100 µM and the TGI (NCI-H522) was 8.37 µM. It also gave a GI50 (SR [1]) of 5.65 µM, an LC50 (SR [1]) of over 100 µM and a TGI (SR [1]) of 40.3 µM. It also gave a growth at 10 µM (ACHN) of 46%, a growth at 10 µM (COLO 205) of 22.5% and a growth at 10 µM (UACC-62) of 38%. For the same compound, the GI50 (NCI-H460) was 0.82 µM, the TGI (NCI-H460) was 36.9 µM and the CC50 (NCI-H460; [8]) was over 100 µM. It also gave a growth at 10 µM (SR [2]) of 4.42%, a growth at 10 µM (SF-539) of 15.1% and a GI50 (UACC-257) of 3.3 µM. For the same compound, the LC50 (concentration killing 50% of cells) (UACC-257) was over 100 µM, the TGI (UACC-257) was 61.5 µM and the growth at 10 µM (BT-549 [3]) was 21.9%. The GI50 (MDA-MB-435) was 0.22 µM, the LC50 (concentration killing 50% of starting cells) (MDA-MB-435) was over 100 µM and the TGI (MDA-MB-435) was 0.74 µM. The GI50 (MDA-MB-231) was 3.46 µM, the LC50 (MDA-MB-231) was over 100 µM and the TGI (MDA-MB-231) was over 100 µM. The growth at 10 µM (SK-MEL-2) was 36.9%, the growth at 10 µM (IGROV-1) was 37.4% and the growth at 10 µM (OVCAR-4) was 76.2%. It also gave a GI50 (SK-MEL-28) of 1.84 µM, a TGI (SK-MEL-28) of over 100 µM and a CC50 (SK-MEL-28; [8]) of over 100 µM. It also gave a GI50 [4] of 4.19 µM, a TGI [4] of 96.7 µM and a CC50 [4, 8] of over 100 µM. It also gave a GI50 (SW-620) of 43.1 µM, a TGI (SW-620) of over 100 µM and a CC50 (SW-620; [8]) of over 100 µM. It also gave a growth at 10 µM (T47D) of 41.4%, a GI50 (SF-268) of 6.99 µM and a TGI (SF-268) of over 100 µM. It also gave a CC50 (SF-268; [8]) of over 100 µM, a GI50 (A549) of 0.91 µM and a TGI (A549) of over 100 µM. It also gave a CC50 (A549; [8]) of over 100 µM, a growth at 10 µM [5] of 6.7% and a growth at 10 µM (RXF 393) of 27.4%. It also gave a growth at 10 µM [6] of -0.67%, a growth at 10 µM (HCT-116) of 15.7% and an inhibition in vivo at 50 µmol/kg (Rattus norvegicus) of 46.7%. It also gave a GI50 (BT-549 [7]) of 0.96 µM, a TGI (BT-549 [7]) of 35.6 µM and a CC50 (BT-549 [7]; [8]) of over 100 µM.
`O=c1[nH]cc(F)c(=O)[nH]1` [FLUOROURACIL] gave a GI50 (OVCAR-5) of 10.9 µM, a GI50 (NCI-H522) of 7.27 µM and a GI50 (SR [1]) of 0.02 µM. The GI50 (NCI-H460) was 0.05 µM, the GI50 (UACC-257) was 3.55 µM and the GI50 (MDA-MB-435) was 0.07 µM. The GI50 (MDA-MB-231) was 6.6 µM, the GI50 (SK-MEL-28) was 1.03 µM and the GI50 [4] was 61.8 µM. The GI50 (SW-620) was 0.92 µM, the GI50 (SF-268) was 1.62 µM and the GI50 (A549) was 0.18 µM. The GI50 (BT-549 [7]) was 10.6 µM.
